Laboratory results: the RNAGym collection of RNA variant scans (doi:10.1101/gad.245936.114)
This sample holds only a part of the variants without activity.

B1: tRNA (parent)
chain: CUCUCGGUAGCCAAGUUGGUUUAAGGCGCAAGACUUUAAUUUAUCACUACGAAAUCUUGAGAUCGGGCGUUCGACUCGCCCCCGGGAGAUUUUUUCCUCGAGCAA

Variants of: B1
Assay: nonsense suppression (GFP-seq) (ratio to wild type); higher = more function; SUP4oc tRNA, yeast GFP reporter sort-seq
Outline: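 To measure nonsense suppression, tRNA variants from a library carrying ~3% random mutations were integrated into the yeast genome alongside RFP and a GFP ochre reporter under galactose control. Growth took place in raffinose/galactose medium supplemented with 80 mg/L adenine, followed by sorting into GFP/RFP bins and Illumina sequencing of each bin (phred ≥30). For each variant with ≥100 reads and ≥30 cells, the bin median GFP/RFP values were weighted by its estimated cell share per bin and referenced to the unmutated parent tRNA.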

Row | Variant | nonsense suppression
1 | CUCUCGGUAGCCUAGUUGGUUUAAGGCGCAAGACUUUAAUUUAUCACUACGAAAUCUUGAGAUCGGGCGUUCGACUCGCCCCCGGAAGAUUUUUUCCUCGAGCAA [A13U G86A] | 0.0315
2 | CUCGCGGUAGCCAAGUUGGUUUAAGGCGCAAGACUUUAAUUUAUCACUACGAAAUCUUGAGAUCGGGCGUUCGACUUGCCCCCGGGAGAUUUUUUCCUCGAGCAA [U4G C77U] | 0.0723
3 | CUCUCGUUAGCCAAGUUGGUUAAAGGCGCAAGACUUUAAUUUAUCACUACGAAAUCUUGAGAUCGGGCGUUCGACUCGCCCCCGGGAGAUUUUUUCCUCGAGCAA [G7U U22A] | ≤ 0.026
4 | CUCUCGGUAGCCAAGUUGGUUUAAGGCGCAAGAGUUUAAUUUAUCACUACGAAAUCUUGAGAUCGGGCGGUCGACUCGCCCCCGGGAGAUUUUUUCCUCGAGCAA [C34G U70G] | ≤ 0.026
5 | CUCUCGGUAGCCAAGAUGGUUUAAGGCGCAAGACUUUAAUUUAUCACUACGAAAUCUUGAGAUCGGGCGUUCGACUCGCCCCCGAGAGAUUUUUUCCUCGAGCAA [U16A G85A] | 1.03
6 | CUCUCGGUAGCCGAGUUGGUUUAAGGCGGAAGACUUUAAUUUAUCACUACGAAAUCUUGAUAUCGGGCGGUCGACUCGCCCCCGGGAGAUUUUUUCCUCGAGCAA [A13G C29G G61U U70G] | ≤ 0.026
7 | CUCUCGGCAGCCAAGUUGGUUUAAGGCGCAAGACUUUAAUUUAUCACUACGAAAUCUUGAGAUCGGGCGUUCGACUCGCCCCCUGGAGAUUUUUUCCUCGAGCAA [U8C G84U] | ≤ 0.026
8 | CCCUCGGUAGCCAAGUUGGUUUAAGGCGCAAGACUUUAAUUUAUCACUACGAAAUAUUGAGAUCGGGCGUUCGACUCGCCCCCGGGAGAUUUUUUCCUCGAGCAA [U2C C56A] | ≤ 0.026
9 | CUCUCGGGAGCCAAGUUGGUUUAAGGCGCAAGACUUUAAUUUAUCACUACGAAAUCCUGAGAUCGGGCGUUCGACUCGCCCCCGGGAGAUUUUUUCCUCGAGCAA [U8G U57C] | ≤ 0.026
10 | CUCUCGGUAGCCAAGUUGGUUUAAGGCGCAAGACUUUAAUUUAUCACUACGAAAUCUUGAAAUCGGGCGUUCAACUCGCCCCCGGGAGAUUUUUUCCUCGAGCAA [G61A G73A] | 0.202
11 | CUCUCGGUAGCCAAGUUGGUGUAAGGCGCAAGACUUUAAUUUAUCACUACGAAAUCUUGACAUCGGGCGUUCGACUCGCCCCCGGGAGAUUUUUUCCUCGAGCAA [U21G G61C] | 0.105
12 | CUCUCGAUAGCCAAGUUGGUUUAAGGCGCAAGACUUUAAUUUAUCACUACGAAAUCUUGAGAUCGGGCGUUCGACUCGCCGCCGGGAGAUUUUUUCCUCGAGCAA [G7A C81G] | ≤ 0.026
13 | CUCUUGGUAGCCAAGUUGGUUUAAGGCGCAAGACUUUAAUUUAUCACUACGAAAUCUUGAGAUCGGGCGUUCGACACGACCCCGGGAGAUUUUUUCCUCGAGCAA [C5U U76A C79A] | ≤ 0.026
14 | CUCUCGGUAUCCAAGUUGGUUUAAGGUGAAAGACUUUAAUUUAUCACUACGAAAUCUUGCGAUCGGGCGUUCGACGCGCCCCCGGGAGAUUUUUUCCUCGAGCAA [G10U C27U C29A A60C U76G] | ≤ 0.026
15 | CUCUCGGUAGCCAAGUUGGUUUCCGGCGCACGACUUUAAUUUAUCACUACGAAAUCUUGAGAUCGGGCGUUCGACUCGCCCCCGGGAGAUUUUUUCCUCGAGCAA [A23C A24C A31C] | ≤ 0.026
16 | CUCUCGUUAGCCAAGUUGGUUUAAGGCGCAAGACUUUAAUUUAUCACUACGAAAUCUUGAGAUCGGGCGUUCGACUCGACCCCGUUAUAUUUUUUCCUCGAGCAA [G7U C79A G85U G86U G88U] | ≤ 0.026
17 | CUCUCGGUAGCCAAGUUGGUAUAAGGCGCAAGACUUUAAUUUAUCACUACGAACUCUUGAAAUCGGGCGUUCGACUCGCCCCCGGGAGAUUUUUUCCUCGAGCAA [U21A A54C G61A] | 0.215
18 | CUCACGGUAGCCAAGUUGGCUUAAGGCGCAUGACUUUAAUUUAUCACUACGAAAUCUUGAGAUCGGGCGUGCGACUCGCACCCGGGAGAUUUUUUCCUCGAGCAA [U4A U20C A31U U71G C80A] | ≤ 0.026
19 | UUCUCGGUAGCCAAGUUGGUUUAAGACGCAAGACUUUAAUUUAUCACUACGAAAUCUUGAGAUCGGGCUUUCGACUCGUCCCCGGGAGAUUUUUUCCUCGAGCAA [C1U G26A G69U C79U] | ≤ 0.026
20 | CUCUCGGUAGCCAAGUUGGUUGAAGGCGCAAGACUUUAAUUUAUCACUACGAAUUCUUGAGAUCGGGCGUUCGACUCGCCCCCGGGAUAUUUUUUCCUCGAGCAA [U22G A54U G88U] | ≤ 0.026
21 | CACUCGGUAGCCCAGUUGGUUUAAGGCGCAAGACUUUAAUUUAUCACUACGAAAUCUUGAGAUCGGGCGUUCGACUCGCCCCCGGGAGAUUUUUUCCUCGAGCAA [U2A A13C] | ≤ 0.026
22 | CUCUCGGUAGGCAAGUCGGUCUAAGGCGCAAGACUUUAAUUUAUCACUACGAAAUCUUGAGACCGGGCGUUCGACUCGCCCCCGGGAGAUUUUUUCCUCGAGCAA [C11G U17C U21C U63C] | ≤ 0.026
23 | CUCUCGGUCGCCAAGUUGGGUUAAGGCGCAAGACUUUAAUUUAUCACUACGAAAUCUUGAUAUCGGGUGUUCGACUCGCCCCCGGGAGAUUUUUUCCUCGAGCAA [A9C U20G G61U C68U] | ≤ 0.026
24 | CUCUCGGUAGCCAAGCUGGUUUGAGGCUCAAGACUUUAAUUUAUCACUACGAAAUCUUGAGAUCGGGCGUUCGACUCGCCCCCGGGAGAUUUUUUCCUCGAGCAA [U16C A23G G28U] | ≤ 0.026
25 | CUCUCGGUAGCCAAGUUGCUCUAAGGCGCAAGACUUUAAUUUAUCACUACGAAAUCUUGAGAUCGGGCGUUCGACUCGCCCCCGGGAGAUUUUUUCCUCGAGCAA [G19C U21C] | ≤ 0.026
26 | CUCGCGGUAGCCAAGUUGGUUUAAGGCGCAAAGCUUUAAUUUAUCACUACGAAAUCUUGAGAUCGGGCGUUCGACUCGCCCCCGGGAGAUUUUUUCCUCGAGCAA [U4G G32A A33G] | ≤ 0.026
27 | CUCUCGGUCGCCAAGUUGGUUUAAGGCGCAAGACUUUAAUUUAUCACUACGAAAUCUUGAGAUCGGGCGUUCGACUCGCCCCCGGGAGAUUUUUUCCUCGAGCAA [A9C] | 1.05
